These results are taken from ChEMBL document CHEMBL1129784, “Decomposition pathways and in vitro HIV inhibitory effects of isoddA pronucleotides: toward a rational approach for intracellular delivery of nucleoside 5'-monophosphates” (J Med Chem, 1996).

The nature of data set [1]: Half life in CEM cell extracts (25 uM, 37 degree C). The data set is classed as ADME, CCRF-CEM. As to conditions: human. Summed up:
(§1)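 Incubated at 25 µM initial concentration and 37 °C in full CEM cell extract, in RPMI 1640 with 10% heat-inactivated fetal calf serum, or in freshly withdrawn human serum. Aliquots analysed by on-line cleaning HPLC (precolumn deproteinization) with UV at 260 nm. Relative concentrations came from peak areas. Half-lives were derived from kinetic model fits: pseudo-first-order or substrate inhibition.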

Data set [2] in a line: Half life in culture medium (25 uM, 37 degree C). The data set is classed as ADME. Put shortly:
as §1

The nature of data set [3]: Selectivity index which is the ratio between CC50 and EC50. In kind it is functional.
The subject of data set [4] is C8166. Put plainly: Ability to reduce 50% viability of C8166 cells acutely infected with HIV-2 strain IIIB. The data set is classed as functional. Conditions: Homo sapiens, in the assay text read “HIV-2 strain CBL-20” for “HIV-2 strain IIIB”. Summed up: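 Cytotoxicity in mock-infected cells run in parallel with the antiviral assay: 1 × 10^4 MT-4 or C8166 cells per well with or without various compound concentrations, 4-day incubation at 37 °C, viable cells counted by MTT. CC50 is the dose reducing viability by 50% at day 4. Mean of three independent determinations; variation among duplicates <22%.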

The subject of data set [5] is MT4. Description: Effective dose to achieve 50% protection of MT-4 cells from acutely infected HIV-1 strain IIIB. In kind it is functional, cell-based. As to conditions: Homo sapiens. Summed up: (§2)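 Inhibition of virus-induced cytopathogenicity in acutely infected cells. HIV-1 IIIB in MT-4 cells at 100 CCID50; HIV-2 CBL-20 in C8166 cells at 1000 CCID50. 1 × 10^4 cells per well with various compound concentrations, 4 days at 37 °C, viability by MTT. EC50 is the dose giving 50% protection. Mean of three independent determinations.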

Data set [6] deals with C8166. Description: Effective dose to achieve 50% protection of C8166 cells acutely infected with HIV-2 strain IIIB. In kind it is functional, cell-based. As to conditions: Homo sapiens, in the assay text read “HIV-2 strain CBL-20” for “HIV-2 strain IIIB”. Summed up:
as §2

Data set [7] relates to MT4. Put plainly: Ability to reduce 50% viability of mock-infected MT-4 cells. Conditions: Homo sapiens.

Structures are written as SMILES. “And” between values parts separate entries of the source, which are not always exact repeats. Equal entries are not always repeated.

As to `Cc1cn(C2CC(N=[N+]=[N-])C(COP(=O)(OCCSC(=O)C(C)(C)C)OCCSC(=O)C(C)(C)C)O2)c(=O)[nH]c1=O` (stereo not given), the figures for the half-life at 25 µM in data set [1] and in data set [2] were 1 h and 103 h, respectively. Moreover, the SI in data set [3] was 600 and 245.
In the case of `CC(=O)SCCOP(=O)(OCCSC(C)=O)OCC1OC(n2cc(C)c(=O)[nH]c2=O)CC1N=[N+]=[N-]` (stereo not given), the half-life – broadly, the time needed for the level to fall by half in the phase considered – at 25 µM in data set [1] was < 0.1 h; in data set [2], 9 h.
On to `Cc1cn([C@H]2C[C@H](N=[N+]=[N-])[C@@H](CO)O2)c(=O)[nH]c1=O` [ZIDOVUDINE], for which the CC50 (as a rule, the concentration giving 50% cytotoxicity) is > 500000 nM in data set [4] and 150000 nM in data set [7]. Besides, the figures for the EC50 in data set [5] and in data set [6] were 5 nM and 6 nM, respectively. In addition, in data set [3], the SI was 30000 and > 83000.
